Test results published in ChEMBL document CHEMBL3853294, “Design, synthesis and biological evaluation of novel HSP70 inhibitors: N, N'-disubstituted thiourea derivatives” (Eur J Med Chem, 2016).

Key:
Homo sapiens [1] = organism: Homo sapiens; assay: Inhibition of HSP70 in human BT/LapR1.0 cells assessed as potentiation of 1 uM of lapatinib-induced growth inhibition at 10 uM after 72 hrs by cell titer-glo based luminescence assay
Summary of the method: (§1)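 Cells were trypsinised and seeded at 5000 cells/well, then cultured 24 h at 37 °C. Compound was added at 10 µM, alone or with 1 µM lapatinib, and incubated 72 h at 37 °C. CellTiter-Glo reagent was added at a volume equal to the medium, followed by 3 min shaking and 10 min at room temperature. Luminescence (ATP) was read and normalised to the blank control group.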

[2] = Growth inhibition of human BT474 cells at 10 uM after 72 hrs by cell titer-glo based luminescence assay; set-up: species or system BT-474; conditions: read-out: GI; summary of the method: as §1
[3] = target: Chaperone protein DnaK (Escherichia coli) (UniProt P0A6Y8); assay: Inhibition of Escherichia coli DnaK ATPase activity at 200 uM incubated on shaker for 10 mins followed by 30 mins incubation by malachite green reagent based colorimetric assay
Homo sapiens [4] = organism: Homo sapiens; assay: Inhibition of HSP70 in human BT/LapR1.0 cells assessed as potentiation of 1 uM of lapatinib-induced growth inhibition after 72 hrs by measuring coefficient of drug interaction by cell titer-glo based luminescence assay
[5] = Growth inhibition of human BT/LapR1.0 cells at 10 uM after 72 hrs by cell titer-glo based luminescence assay; conditions: read-out: GI; summary of the method: as §1
BT-474 [6] = assay: Potentiation of lapatinib-induced growth inhibition of human BT474 cells assessed as coefficient of drug interaction after 72 hrs by cell titer-glo based luminescence assay; assay type: functional
BT-474 [7] = assay: Potentiation of lapatinib-induced growth inhibition of human BT474 cells at 10 uM after 72 hrs by cell titer-glo based luminescence assay; assay type: functional; conditions: BT-474, 72 h, read-out: GI; summary of the method: as §1

Row | SMILES | inhibition [3] [%] | growth inhibition (GI) (Homo sapiens [1]) [%] | inhibition at 72 h, 10 µM [2] [%] | Activity (Homo sapiens [4]) | inhibition at 72 h, 10 µM [5] [%] | Activity (BT-474 [6]) | inhibition of growth at 10 µM (BT-474 [7]) [%]
1 | CC(C)CC(NC(=O)/C=C/c1ccccc1)NC(=S)NC1CCCCC1 (stereo unspecified) | 58.4 | 33.4 | 13.5 | < 1 | 19.8 | 0.77 | 84
2 | COc1cc(/C=C/C(=O)NC(NC(=O)Nc2ccccc2)C(C)C)cc(OC)c1OC (stereo unspecified) | – | 32.8 | 4.8 | < 1 | 11.4 | <1 | 79.1
3 | COc1cc(/C=C/C(=O)NC(NC(=S)Nc2ccccc2C)C(C)(C)C)cc(OC)c1OC (stereo unspecified) | 50.5 | 30.1 | 8.2 | < 1 | 9.9 | <1 | 81.4
4 | COc1cc(/C=C/C(=O)NC(NC(=S)Nc2cccnc2)C2CC2)cc(OC)c1OC (stereo unspecified) | < 20 | 55.7 | 8.6 | < 1 | 12.3 | <1 | 85.2
5 | COc1cc(/C=C/C(=O)NC(CC(C)(C)C)NC(=S)Nc2ccccn2)cc(OC)c1OC (stereo unspecified) | < 20 | 65.9 | 25.8 | < 1 | 31.5 | <1 | 88.5
6 | COc1cc(/C=C/C(=O)NC(NC(=S)Nc2ccccc2C)C2CC2)cc(OC)c1OC (stereo unspecified) | < 20 | 44.2 | 44 | 0.79 | 6.8 | <1 | 87.4
7 | COc1cc(/C=C/C(=O)NC(NC(=S)Nc2ccccc2)C(C)(C)C)cc(OC)c1OC (stereo unspecified) | < 20 | 48.8 | 2.2 | < 1 | 2.9 | <1 | 83.2
8 | CC(C)C(NC(=O)/C=C/c1ccccc1)NC(=S)NC1CCCCC1 (stereo unspecified) | < 20 | 75.8 | 10.3 | < 1 | 13.3 | <1 | 80.6
9 | COc1cc(/C=C/C(=O)NC(CC(C)(C)C)NC(=S)Nc2cccnc2)cc(OC)c1OC (stereo unspecified) | 47.1 | 59.9 | 22.1 | < 1 | 19.3 | 0.81 | 89.9

The next lines start with results.

Row | inhibition [3] [%] | SMILES | growth inhibition (GI) (Homo sapiens [1]) [%] | inhibition at 72 h, 10 µM [2] [%] | Activity (Homo sapiens [4]) | inhibition at 72 h, 10 µM [5] [%] | Activity (BT-474 [6]) | inhibition of growth at 10 µM (BT-474 [7]) [%]
10 | < 20 | CC(C)C(NC(=O)/C=C/c1ccccc1)NC(=S)Nc1ccccc1 (stereo unspecified) | 30 | 9.4 | < 1 | 11.5 | <1 | 82
11 | < 20 | Cc1ccccc1NC(=S)NC(NC(=O)/C=C/c1ccccc1)C(C)(C)C (stereo unspecified) | 20.5 | 7 | < 1 | 9.7 | <1 | 78.7
12 | < 20 | O=C(/C=C/c1ccccc1)NC(NC(=S)Nc1ccccc1)C1CC1 (stereo unspecified) | 27.8 | 3.8 | < 1 | 8.7 | <1 | 81.4
13 | < 20 | Cc1ccccc1NC(=S)NC(CC(C)C)NC(=O)/C=C/c1ccccc1 (stereo unspecified) | 23.3 | 9.8 | < 1 | 12.8 | 0.84 | 81.6
14 | 65.4 | Cc1ccccc1NC(=S)NC(NC(=O)/C=C/c1ccccc1)C1CC1 (stereo unspecified) | 20 | 6 | < 1 | 8.7 | <1 | 78.6
15 | 41 | Cc1ccccc1NC(=S)NC(CC(C)(C)C)NC(=O)/C=C/c1ccccc1 (stereo unspecified) | 41 | 18.2 | 0.79 | 18.9 | 0.74 | 84.2
16 | 50.5 | COc1cc(/C=C/C(=O)NC(NC(=S)Nc2ccccc2)C2CC2)cc(OC)c1OC (stereo unspecified) | 56 | 12.2 | < 1 | 13.7 | <1 | 85.2
